Our source for the EC50 values is ChEMBL document CHEMBL1133516, “Biarylpropylsulfonamides as novel, potent potentiators of 2-amino-3- (5-methyl-3-hydroxyisoxazol-4-yl)- propanoic acid (AMPA) receptors” (J Med Chem, 2000).

Sequence of Glutamate receptor 4 (P48058 whole entry): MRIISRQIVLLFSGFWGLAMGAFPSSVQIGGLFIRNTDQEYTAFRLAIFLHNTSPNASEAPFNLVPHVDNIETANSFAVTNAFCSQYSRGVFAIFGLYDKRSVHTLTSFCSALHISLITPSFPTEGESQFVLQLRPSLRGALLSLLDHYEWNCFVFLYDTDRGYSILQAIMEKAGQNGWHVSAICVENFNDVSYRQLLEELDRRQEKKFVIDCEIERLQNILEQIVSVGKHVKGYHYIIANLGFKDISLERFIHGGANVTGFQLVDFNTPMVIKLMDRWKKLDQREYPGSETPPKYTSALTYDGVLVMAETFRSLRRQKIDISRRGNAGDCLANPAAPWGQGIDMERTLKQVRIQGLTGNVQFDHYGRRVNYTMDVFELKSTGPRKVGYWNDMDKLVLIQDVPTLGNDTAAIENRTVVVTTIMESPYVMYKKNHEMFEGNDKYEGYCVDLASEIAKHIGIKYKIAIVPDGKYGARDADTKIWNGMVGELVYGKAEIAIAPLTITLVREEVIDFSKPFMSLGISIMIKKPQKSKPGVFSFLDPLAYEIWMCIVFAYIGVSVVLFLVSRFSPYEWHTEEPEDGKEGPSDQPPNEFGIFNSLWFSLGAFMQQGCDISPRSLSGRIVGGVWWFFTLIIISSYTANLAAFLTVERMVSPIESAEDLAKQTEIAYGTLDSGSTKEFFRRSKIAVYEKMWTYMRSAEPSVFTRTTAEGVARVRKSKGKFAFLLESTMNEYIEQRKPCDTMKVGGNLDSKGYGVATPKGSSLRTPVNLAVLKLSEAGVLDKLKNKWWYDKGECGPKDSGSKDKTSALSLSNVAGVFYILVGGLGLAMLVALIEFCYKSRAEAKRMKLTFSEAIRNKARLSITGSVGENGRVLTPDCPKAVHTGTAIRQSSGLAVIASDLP

The target in this assay is Glutamate receptor 4 (Homo sapiens, UniProt P48058). The experiment in a line: Tested for potentiation towards human iGluR4 receptor expressed in HEK293 cells. Type of assay: functional, cell-based. A digest of the protocol:
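Human GluR4 flip, stably homomerically expressed in HEK-293 cells. Cells loaded 60 min with 20 µM Fluo3-AM in HEPES buffer (138 mM NaCl, 5 mM CaCl2, 10 mM glucose, pH 7.1-7.3), then washed. Calcium-influx fluorescence read after 100 µM L-glutamate with compound at various concentrations. Responses expressed as % of 100 µM cyclothiazide; EC50 ± SEM calculated.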
In the case of `CCC(CNS(=O)(=O)C(C)C)c1ccc(C(C)(C)C)cc1` (centres undefined), the concentration for a half-maximal effect (EC50) was determined as 2 µM.

Turning to `Cc1ccc(-c2ccc(C(C)CNS(=O)(=O)C(C)C)cc2)cc1` (centres undefined), the EC50 is 0.27 µM.

`CC(CNS(=O)(=O)C(C)C)c1ccc(-c2ccc(C#N)cc2)cc1` (centres undefined): the EC50 came to 0.29 µM.

On to `CC(C)S(=O)(=O)NCC(Cc1ccccc1)c1ccc(C(C)(C)C)cc1` (centres undefined), for which the concentration for a half-maximal effect (EC50) is greater than 100 µM.

On to `CC(CNS(=O)(=O)C(C)C)c1ccc(C(C)(C)C)cc1` (centres undefined), for which the concentration for a half-maximal effect (EC50) was 1.2 µM.

As for `CC(CNS(=O)(=O)C(C)C)c1ccc(-c2ccc(C(=O)O)cc2)cc1` (centres undefined), the 50% effective concentration (EC50) amounted to 1.4 µM.

On to `CCS(=O)(=O)NCC(C)c1ccc(-c2ccccc2F)cc1` (centres undefined), for which the EC50 is 5.4 µM.

Regarding `CC(CNS(=O)(=O)N(C)C)c1ccc(-c2ccccc2F)cc1` (centres undefined), the EC50 turned out to be 4 µM.

Take `CC(CNS(C)(=O)=O)c1ccc(-c2ccccc2F)cc1` (centres undefined): the EC50 is 19.6 µM.

For the compound `CC(CNS(=O)(=O)C(C)C)c1ccc(-c2ccc(C=O)cc2)cc1` (centres undefined), the 50% effective concentration (EC50) stood at 0.25 µM.

With `CC(CNS(=O)(=O)C(C)C)c1ccc(-c2ccc(Cl)cc2)cc1` (centres undefined), the EC50 is greater than 3 µM.

In the case of `CCCCS(=O)(=O)NCC(C)c1ccc(-c2ccccc2F)cc1` (centres undefined), the concentration giving a half-maximal response (EC50) was greater than 100 µM.

With `CC(CNS(C)(=O)=O)c1ccc(-c2ccsc2)cc1` (centres undefined), the half-maximal effective concentration (EC50) amounted to 4.5 µM.

Consider `CC(CN)c1ccc(-c2ccccc2F)cc1` (centres undefined), for which the EC50 was greater than 100 µM.

As for `NS(=O)(=O)c1cc2c(cc1Cl)NC(C1CC3C=CC1C3)NS2(=O)=O` (centres undefined) [CYCLOTHIAZIDE], the half-maximal effective concentration (EC50) is 3.8 µM.

Take `CC(C)S(=O)(=O)NCC(CCc1ccccc1)c1ccc(C(C)(C)C)cc1` (centres undefined): the EC50 is greater than 100 µM.

On to `CCCC(CNS(=O)(=O)C(C)C)c1ccc(C(C)(C)C)cc1` (centres undefined), for which the EC50 worked out at 27.9 µM.

`O=C(c1ccc2nccnc2c1)N1CCCCC1` [CX516]: the EC50 was greater than 1000 µM.

In the case of `CC(CNS(=O)(=O)C(C)C)c1ccc(-c2ccsc2)cc1` (centres undefined), the EC50 was 0.66 µM.

Regarding `CC(C)S(=O)(=O)NCCc1ccc(C(C)(C)C)cc1`, the half-maximal effective concentration (EC50) was 12.8 µM.

`CC(CNS(=O)(=O)Cc1ccccc1)c1ccc(-c2ccccc2F)cc1` (centres undefined): the concentration for a half-maximal effect (EC50) is greater than 100 µM.

With `CC(C)S(=O)(=O)NCCc1ccc(-c2ccccc2F)cc1`, the EC50 turned out to be 7.2 µM.

Consider `CC(CNS(=O)(=O)C(C)C)c1ccc(-c2ccc(N)cc2)cc1` (centres undefined), for which the EC50 is 0.13 µM.

On to `CC(CNS(=O)(=O)C(C)C)c1ccc(-c2ccccc2F)cc1` (centres undefined), for which the EC50 was 4.4 µM.

For the compound `CC(CNS(=O)(=O)C(C)C)c1ccc(-c2ccc(C(F)(F)F)cc2)cc1` (centres undefined), the EC50 was greater than 3 µM.

Consider `CCCS(=O)(=O)NCC(C)c1ccc(-c2ccccc2F)cc1` (centres undefined), for which the concentration for a half-maximal effect (EC50) was determined as 23.8 µM.

With `CC(CNS(=O)(=O)C(C)C)c1ccc(-c2ccccc2)cc1` (centres undefined), the EC50 came out at 1 µM.

For the compound `CC(CNS(=O)(=O)C(F)(F)F)c1ccc(-c2ccccc2F)cc1` (centres undefined), the EC50 stood at 32.9 µM.

In the case of `CC(CNS(=O)(=O)c1ccccc1)c1ccc(-c2ccccc2F)cc1` (centres undefined), the EC50 came out at 62.5 µM.

Usually EC50 stands for the concentration at which the effect is half-maximal.
